Data taken from ChEMBL document CHEMBL1123045, “Synthesis of high specific activity [75Br]- and [77Br]bromperidol and tissue distribution studies in the rat” (J Med Chem, 1985).

Legend:
Rattus norvegicus [1] = experiment: Distribution in rat liver 15 min after intravenous administration, injected dose/gm; type: ADME, organism-based; conditions: in vivo, 0.25 h
Summary of the method: (§1)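 [77Br]Bromperidol at high specific activity (50-100 µCi in 0.1 mL 0.9% NaCl, pH 3) given into the femoral vein of 300-320-g female Sprague-Dawley rats under light ether anesthesia. At each time point, groups of five were decapitated after cardiac-puncture blood sampling. Organs were dissected, blotted, weighed and gamma-counted against an injectate standard. Values are % injected dose/g, mean ± SD, n=5.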

Rattus norvegicus [2] = experiment: Distribution in rat liver 1 hr after intravenous administration, injected dose/gm; type: ADME, organism-based; conditions: in vivo; summary of the method: as §1
Rattus norvegicus [3] = experiment: Distribution in rat muscle 30 min after intravenous administration, injected dose/gm; type: ADME, organism-based, Muscle tissue; conditions: in vivo, 0.5 h
Summary of the method: (§2)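 Female Sprague-Dawley rats (300-320 g) under light ether anesthesia received a single injection of [77Br]-labeled tracer (50-100 µCi in 0.1 mL 0.9% NaCl, pH 3) into the femoral vein. Groups of five were decapitated at set times after a cardiac-puncture blood sample. Organs were dissected, blotted and weighed, and counted in a NaI(Tl) well γ-counter. Values are %ID/g against an injectate standard, mean ± SD (n=5).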

Rattus norvegicus [4] = experiment: Distribution in rat muscle 4 hr after intravenous administration, injected dose/gm; type: ADME, organism-based, Muscle tissue; conditions: in vivo; summary of the method: as §2
Rattus norvegicus [5] = experiment: Distribution in rat muscle 5 min after intravenous administration, injected dose/gm; type: ADME, organism-based, Muscle tissue; conditions: in vivo; summary of the method: as §2
Rattus norvegicus [6] = experiment: Distribution in rat muscle 6 hr after intravenous administration, injected dose/gm; type: ADME, organism-based, Muscle tissue; conditions: in vivo; summary of the method: as §2
Rattus norvegicus [7] = experiment: Distribution in rat muscle 8 hr after intravenous administration, injected dose/gm; type: ADME, organism-based, Muscle tissue; conditions: in vivo; summary of the method: as §2
Rattus norvegicus [8] = experiment: Distribution in rat pancreas 15 min after intravenous administration, injected dose/gm; type: ADME, organism-based; conditions: in vivo, 0.25 h; summary of the method: as §2
Rattus norvegicus [9] = experiment: Distribution in rat pancreas 1 hr after intravenous administration, injected dose/gm; type: ADME, organism-based; conditions: in vivo; summary of the method: as §2
Rattus norvegicus [10] = experiment: Distribution in rat pancreas 2 hr after intravenous administration, injected dose/gm; type: ADME, organism-based; conditions: in vivo; summary of the method: as §2
Rattus norvegicus [11] = experiment: Distribution in rat pancreas 30 min after intravenous administration, injected dose/gm; type: ADME, organism-based; conditions: in vivo, 0.5 h; summary of the method: as §2
Rattus norvegicus [12] = experiment: Distribution in rat pancreas 4 hr after intravenous administration, injected dose/gm; type: ADME, organism-based; conditions: in vivo; summary of the method: as §2
Rattus norvegicus [13] = experiment: Distribution in rat pancreas 5 min after intravenous administration, injected dose/gm; type: ADME, organism-based; conditions: in vivo; summary of the method: as §2
Rattus norvegicus [14] = experiment: Distribution in rat pancreas 6 hr after intravenous administration, injected dose/gm; type: ADME, organism-based; conditions: in vivo; summary of the method: as §2
Rattus norvegicus [15] = experiment: Distribution in rat pancreas 8 hr after intravenous administration, injected dose/gm; type: ADME, organism-based; conditions: in vivo; summary of the method: as §2
Rattus norvegicus [16] = experiment: Distribution in rat heart 4 hr after intravenous administration, injected dose/gm; type: ADME, organism-based; conditions: in vivo; summary of the method: as §1
Rattus norvegicus [17] = experiment: Distribution in rat heart 5 min after intravenous administration, injected dose/gm; type: ADME, organism-based; conditions: in vivo; summary of the method: as §1
Rattus norvegicus [18] = experiment: Distribution in rat heart 6 hr after intravenous administration, injected dose/gm; type: ADME, organism-based; conditions: in vivo; summary of the method: as §1
Rattus norvegicus [19] = experiment: Distribution in rat heart 8 hr after intravenous administration, injected dose/gm; type: ADME, organism-based; conditions: in vivo; summary of the method: as §1
Rattus norvegicus [20] = experiment: Distribution in rat intestine 15 min after intravenous administration, injected dose/gm; type: ADME, organism-based; conditions: in vivo, 0.25 h; summary of the method: as §1
Rattus norvegicus [21] = experiment: Distribution in rat intestine 1 hr after intravenous administration, injected dose/gm; type: ADME, organism-based; conditions: in vivo; summary of the method: as §1
Rattus norvegicus [22] = experiment: Distribution in rat intestine 2 hr after intravenous administration, injected dose/gm; type: ADME, organism-based; conditions: in vivo; summary of the method: as §1
Rattus norvegicus [23] = experiment: Distribution in rat intestine 30 min after intravenous administration, injected dose/gm; type: ADME, organism-based; conditions: in vivo, 0.5 h; summary of the method: as §1
Rattus norvegicus [24] = experiment: Distribution in rat intestine 5 min after intravenous administration, injected dose/gm; type: ADME, organism-based; conditions: in vivo; summary of the method: as §1
Rattus norvegicus [25] = experiment: Distribution in rat intestine 6 hr after intravenous administration, injected dose/gm; type: ADME, organism-based; conditions: in vivo; summary of the method: as §1
Rattus norvegicus [26] = experiment: Distribution in rat intestine 8 hr after intravenous administration, injected dose/gm; type: ADME, organism-based; conditions: in vivo; summary of the method: as §1
Rattus norvegicus [27] = experiment: Distribution in rat kidney, 15 min after intravenous administration, injected dose/gm; type: ADME, organism-based; conditions: in vivo, 0.25 h; summary of the method: as §1
Rattus norvegicus [28] = experiment: Distribution in rat kidney, 1 hr after intravenous administration, injected dose/gm; type: ADME, organism-based; conditions: in vivo; summary of the method: as §1
Rattus norvegicus [29] = experiment: Distribution in rat kidney, 2 hr after intravenous administration, injected dose/gm; type: ADME, organism-based; conditions: in vivo; summary of the method: as §1
Rattus norvegicus [30] = experiment: Distribution in rat kidney, 30 min after intravenous administration, injected dose/gm; type: ADME, organism-based; conditions: in vivo, 0.5 h; summary of the method: as §1
Rattus norvegicus [31] = experiment: Distribution in rat kidney, 4 hr after intravenous administration, injected dose/gm; type: ADME, organism-based; conditions: in vivo; summary of the method: as §1
Rattus norvegicus [32] = experiment: Distribution in rat kidney, 5 min after intravenous administration, injected dose/gm; type: ADME, organism-based; conditions: in vivo; summary of the method: as §1
Rattus norvegicus [33] = experiment: Distribution in rat kidney, 6 hr after intravenous administration, injected dose/gm; type: ADME, organism-based; conditions: in vivo; summary of the method: as §1
Rattus norvegicus [34] = experiment: Distribution in blood of rat, 8 hr after intravenous administration, injected dose/gm; type: ADME, organism-based; conditions: in vivo; summary of the method: as §1
Rattus norvegicus [35] = experiment: Distribution in brain of rat, 15 min after intravenous administered, injected dose/gm; type: ADME, organism-based; conditions: in vivo, 0.25 h; summary of the method: as §1
Rattus norvegicus [36] = experiment: Distribution in brain of rat, 1 hr after intravenous administered, injected dose/gm; type: ADME, organism-based; conditions: in vivo; summary of the method: as §1
Rattus norvegicus [37] = experiment: Distribution in brain of rat, 2 hr after intravenous administered, injected dose/gm; type: ADME, organism-based; conditions: in vivo; summary of the method: as §1
Rattus norvegicus [38] = experiment: Distribution in brain of rat, 30 min after intravenous administered, injected dose/gm; type: ADME, organism-based; conditions: in vivo, 0.5 h; summary of the method: as §1
Rattus norvegicus [39] = experiment: Distribution in brain of rat, 4 hr after intravenous administered, injected dose/gm; type: ADME, organism-based; conditions: in vivo; summary of the method: as §1
Rattus norvegicus [40] = experiment: Distribution in brain of rat, 5 min after intravenous administered, injected dose/gm; type: ADME, organism-based; conditions: in vivo; summary of the method: as §1
Rattus norvegicus [41] = experiment: Distribution in brain of rat, 8 hr after intravenous administered, injected dose/gm; type: ADME, organism-based; conditions: in vivo; summary of the method: as §1
Rattus norvegicus [42] = experiment: Distribution in rat fat 15 min after intravenous administration, injected dose/gm; type: ADME, organism-based, Adipose tissue; conditions: in vivo, 0.25 h; summary of the method: as §1
Rattus norvegicus [43] = experiment: Distribution in rat fat 1 hr after intravenous administration, injected dose/gm; type: ADME, organism-based, Adipose tissue; conditions: in vivo; summary of the method: as §1
Rattus norvegicus [44] = experiment: Distribution in rat fat 2 hr after intravenous administration, injected dose/gm; type: ADME, organism-based, Adipose tissue; conditions: in vivo; summary of the method: as §1
Rattus norvegicus [45] = experiment: Distribution in rat fat 30 min after intravenous administration, injected dose/gm; type: ADME, organism-based, Adipose tissue; conditions: in vivo, 0.5 h; summary of the method: as §1
Rattus norvegicus [46] = experiment: Distribution in rat fat 5 min after intravenous administration, injected dose/gm; type: ADME, organism-based, Adipose tissue; conditions: in vivo; summary of the method: as §1
Rattus norvegicus [47] = experiment: Distribution in rat fat 6 hr after intravenous administration, injected dose/gm; type: ADME, organism-based, Adipose tissue; conditions: in vivo; summary of the method: as §1
Rattus norvegicus [48] = experiment: Distribution in rat fat 8 hr after intravenous administration, injected dose/gm; type: ADME, organism-based, Adipose tissue; conditions: in vivo; summary of the method: as §1
Rattus norvegicus [49] = experiment: Distribution in rat heart 15 min after intravenous administration, injected dose/gm; type: ADME, organism-based; conditions: in vivo, 0.25 h; summary of the method: as §1
Rattus norvegicus [50] = experiment: Distribution in rat heart 1 hr after intravenous administration, injected dose/gm; type: ADME, organism-based; conditions: in vivo; summary of the method: as §1

Distribution (Rattus norvegicus [1]): 2.19%
Distribution (Rattus norvegicus [2]): 2.99%
Distribution (Rattus norvegicus [3]): 0.23%
Distribution (Rattus norvegicus [4]): 0.12%
Distribution (Rattus norvegicus [5]): 0.32%
Distribution (Rattus norvegicus [6]): 0.13%
Distribution (Rattus norvegicus [7]): 0.1%
Distribution (Rattus norvegicus [8]): 4.72%
Distribution (Rattus norvegicus [9]): 4.23%
Distribution (Rattus norvegicus [10]): 3.76%
Distribution (Rattus norvegicus [11]): 5.2%
Distribution (Rattus norvegicus [12]): 3.51%
Distribution (Rattus norvegicus [13]): 3.16%
Distribution (Rattus norvegicus [14]): 2.83%
Distribution (Rattus norvegicus [15]): 2.05%
Distribution (Rattus norvegicus [16]): 0.36%
Distribution (Rattus norvegicus [17]): 2.29%
Distribution (Rattus norvegicus [18]): 0.39%
Distribution (Rattus norvegicus [19]): 0.3%
Distribution (Rattus norvegicus [20]): 0.91%
Distribution (Rattus norvegicus [21]): 0.89%
Distribution (Rattus norvegicus [22]): 0.82%
Distribution (Rattus norvegicus [23]): 0.83%
Distribution (Rattus norvegicus [24]): 0.39%
Distribution (Rattus norvegicus [25]): 0.98%
Distribution (Rattus norvegicus [26]): 0.85%
Distribution (Rattus norvegicus [27]): 4.69%
Distribution (Rattus norvegicus [28]): 4.11%
Distribution (Rattus norvegicus [29]): 2.93%
Distribution (Rattus norvegicus [30]): 5.01%
Distribution (Rattus norvegicus [31]): 1.95%
Distribution (Rattus norvegicus [32]): 4.96%
Distribution (Rattus norvegicus [33]): 1.93%
Distribution (Rattus norvegicus [34]): 0.02%
Distribution (Rattus norvegicus [35]): 3.04%
Distribution (Rattus norvegicus [36]): 2.48%
Distribution (Rattus norvegicus [37]): 1.85%
Distribution (Rattus norvegicus [38]): 2.82%
Distribution (Rattus norvegicus [39]): 1.61%
Distribution (Rattus norvegicus [40]): 2.26%
Distribution (Rattus norvegicus [41]): 1.29%
Distribution (Rattus norvegicus [42]): 0.16%
Distribution (Rattus norvegicus [43]): 0.22%
Distribution (Rattus norvegicus [44]): 0.18%
Distribution (Rattus norvegicus [45]): 0.2%
Distribution (Rattus norvegicus [46]): 0.05%
Distribution (Rattus norvegicus [47]): 0.19%
Distribution (Rattus norvegicus [48]): 0.18%
Distribution (Rattus norvegicus [49]): 1.37%
Distribution (Rattus norvegicus [50]): 0.55%
SMILES: O=C(CCCN1CCC(O)(c2ccc(Br)cc2)CC1)c1ccc(F)cc1 [BROMPERIDOL]
